Assay outcomes from PubChem BioAssay.
Most compounds without a hit are left out; they make up all but 2.3% or so of the library.
PAX8 inh HTS: PAX8 transcriptional activity inhibition. AID 652154. 1.2% of 360,000 active. RMG-I TPO-luciferase reporter, SteadyGlo, 24 h. inhibition, % at 12.6 µM;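 active = mean replicate inhibition at least 60% with every replicate also reaching 60%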;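 note: luciferase light reporting Pax8 driven TPO promoter activity; plate controls were median of neutral control wells for no effect and mitoxantrone controls for full effect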
Glyco luc inh: N-linked glycosylation inhibition; AID 588692; 0.23% of 360,000 active; D54 ERlucT glycosylation luciferase reporter, 24 h; percent of 100 nM tunicamycin response; reporter increase, % at 12.5 µM;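 active = mean luciferase reporter signal, scaled so untreated is 0 and the glycosylation-blocking control 100, at or above a set limit in every replicate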;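 note: luciferase carries N-glycosylation sites so blocking glycosylation raises the light; 0% = median of neutral control wells and 100% = median of 100 nM tunicamycin wells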
Rtt109 Vps75: C. albicans Rtt109 histone acetyltransferase inhibition | 0.16% of 330,000 active | inhibition, % at 34.9 µM | purified Rtt109/Vps75, ThioGlo CoA-SH fluorescence, 4 h | Q5AAJ8;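 active = inhibition of at least 50% in every replicate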
HIV Env fusion: blocks HIV Env-driven cell-cell fusion | 1.1% of 360,000 active | inhibition, % at 12.3 µM | HeLa-JRFL Env/CEM21 cell fusion, luciferase;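 active = mean replicate inhibition score of at least 50 and every replicate individually at or above 50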;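 note: 0% = plate neutral controls and 100% = maraviroc near 300 nM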
PfHsp90 set2: growth inhibition of yeast expressing Plasmodium Hsp90; S. cerevisiae expressing PfHsp90, BacTiter-Glo ATP, 48 h; yeast lacking PDR1 and PDR3 efflux regulators; inhibition, % at 9.4 µM; 0.32% of 310,000 active; AID 504621;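 active = every replicate shows inhibition above about 80%, whatever the replicate mean, limit read from the data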;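 note: 0% = DMSO neutral controls and 100% = 20 µM radicicol positive controls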
Arrestin-AP2 inh: human beta-arrestin and AP2 interaction inhibition; FITC-arrestin peptide / GST-AP2 beads, flow cytometry; AP2 beta2 appendage carries R879A mutation; AID 504490; inhibition, % at 10 µM; 0.31% of 340,000 active;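 active = inhibition above a set limit, near 3 SD of compounds lacking own fluorescence, cut at about 54% in these data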;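 note: plate controls were DMSO wells for no effect and 5 µM unlabelled arrestin peptide for full effect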
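System: GST-AP2 R879A glutathione beads; medium: PBS, Tween 20 0.05%, BSA 0.1%; reagent: fluorescein-tagged arrestin peptide at 50 nM final; schedule: pre-incubation 12 min, peptide binding 1 h, room temperature; detection: flow cytometry, FL1 (488/535 nm); read-out: inhibition as reduced fluorescein signal on beads, percent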
Arr AP2 CP1: human beta-arrestin and AP2 interaction inhibition, cherry pick; shares compounds with Arrestin-AP2 inh; GST-AP2 beads, FITC arrestin peptide binding, flow cytometry; GST-fused beta2-adaptin appendage, R879A mutant; inhibition, % at 10 µM; 2% of 1,300 active;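 active = inhibition above a set limit, roughly 3 SD of non-fluorescent compound noise, cut at about 38% in these data; inactive = inhibition at or below that limit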;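 note: loss of bead fluorescence from 50 nM FITC arrestin peptide bound to appendage; 0% = negative control wells and 100% = excess unlabelled arrestin peptide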
Target sequence (P63010 whole entry, looked up, the tested form may be a part, one chain of several): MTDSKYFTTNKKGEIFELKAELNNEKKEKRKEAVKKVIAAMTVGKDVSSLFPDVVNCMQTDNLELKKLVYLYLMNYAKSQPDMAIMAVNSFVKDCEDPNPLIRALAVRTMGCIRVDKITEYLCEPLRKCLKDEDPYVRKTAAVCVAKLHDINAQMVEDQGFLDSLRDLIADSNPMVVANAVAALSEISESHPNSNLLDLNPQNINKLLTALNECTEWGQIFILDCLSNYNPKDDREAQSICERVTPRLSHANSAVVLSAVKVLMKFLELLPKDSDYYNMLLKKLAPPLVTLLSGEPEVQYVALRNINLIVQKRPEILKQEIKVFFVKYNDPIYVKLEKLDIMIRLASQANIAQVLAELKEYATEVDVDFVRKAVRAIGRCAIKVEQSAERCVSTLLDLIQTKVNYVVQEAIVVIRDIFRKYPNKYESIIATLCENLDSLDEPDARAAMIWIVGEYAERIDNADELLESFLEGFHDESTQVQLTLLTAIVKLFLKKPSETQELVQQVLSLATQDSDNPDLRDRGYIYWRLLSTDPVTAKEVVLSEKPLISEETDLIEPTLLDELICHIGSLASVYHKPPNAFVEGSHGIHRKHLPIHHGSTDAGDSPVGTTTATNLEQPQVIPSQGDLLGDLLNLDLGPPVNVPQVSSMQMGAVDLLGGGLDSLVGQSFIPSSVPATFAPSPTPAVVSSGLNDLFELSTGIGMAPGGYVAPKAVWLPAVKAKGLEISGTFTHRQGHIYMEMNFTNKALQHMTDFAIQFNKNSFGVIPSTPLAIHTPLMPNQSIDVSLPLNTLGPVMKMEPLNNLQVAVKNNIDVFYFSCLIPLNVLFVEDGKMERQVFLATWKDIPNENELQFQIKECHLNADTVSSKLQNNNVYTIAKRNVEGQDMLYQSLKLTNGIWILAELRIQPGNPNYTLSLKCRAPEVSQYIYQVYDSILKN
GST GSH counter: disrupts GST binding to glutathione beads, arrestin-AP2 artifact | shares compounds with Arrestin-AP2 inh | GST-fluorescein binding to GSH beads, fluorescence, counter-screen | inhibition, % at 10 µM | 2% of 1,300 active | AID 588338;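 active = inhibition above 50%, about 3 SD of the inhibition seen with non-fluorescent compounds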;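 note: fluorescein maleimide labelled GST captured on 4 micron glutathione beads; higher means more loss of bead fluorescence from quenching or blocked binding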
Numbers without * were called inactive; [ ] = another dose, or the depositor's remark.

COc1ccc2c3c(n(C)c2c1)[C@H](CO)N(Cc1ccccc1F)CC31CCN(CC2CC2)CC1 was read as PAX8 inh HTS -16.6.
`Cc1ccc(C(=O)Nc2ccccc2C(=O)N2CCCC(C)C2)cc1` (stereo not drawn) gave PAX8 inh HTS -7.9, Glyco luc inh 1.0, Rtt109 Vps75 6.4, HIV Env fusion -8.3, PfHsp90 set2 25.0, Arrestin-AP2 inh 56.1*, Arr AP2 CP1 -1.1 and GST GSH counter 1.1.
Screening CC(C)(C)C(=O)NCc1ccc(C(=O)CSc2nnc(-c3ccncc3)n2C2CC2)s1 returned PAX8 inh HTS -6.1, Glyco luc inh -1.2, Rtt109 Vps75 5.7, Arrestin-AP2 inh 62.4*, Arr AP2 CP1 -11.5 and GST GSH counter 2.1.
O=C(COc1ccccc1Cl)N(Cc1cccs1)C1CCS(=O)(=O)C1 (stereo not drawn) was read as PAX8 inh HTS 14.8, Glyco luc inh 1.3, Rtt109 Vps75 -0.2, HIV Env fusion -1.6, PfHsp90 set2 -8.7, Arrestin-AP2 inh 57.6*, Arr AP2 CP1 19.0 and GST GSH counter -7.4.
Screening CO[C@H]1CN(C)C(=O)c2cc(NC(=O)C3CCCCC3)ccc2OC[C@@H](C)N(Cc2cccnc2)C[C@@H]1C returned PAX8 inh HTS -13.0.
CN(C(=O)COC(=O)C1CSC2(C)CCC(=O)N12)c1ccccc1 (stereo not drawn) was read as PAX8 inh HTS -6.1, Glyco luc inh 1.5, Rtt109 Vps75 10.6, PfHsp90 set2 16.1, Arrestin-AP2 inh 22.4, Arr AP2 CP1 9.5 and GST GSH counter 1.8.
`CCCNC(=O)C[C@@H]1CC[C@H]2[C@@H](COC[C@@H](O)CN2C(=O)Nc2ccccc2OC)O1` gave PAX8 inh HTS -14.6.
CCCCc1ccc(NC(=O)CC(C)=O)cc1 was read as Glyco luc inh -0.9, Rtt109 Vps75 -6.5, HIV Env fusion -68.1, PfHsp90 set2 21.5, Arrestin-AP2 inh -3.5, Arr AP2 CP1 -8.7 and GST GSH counter 1.3.
For CC(C)Cn1c(N)c(C(=O)COC(=O)c2ccc(Br)cc2)c(=O)n(C)c1=O the results were PAX8 inh HTS 24.0, Glyco luc inh 0.2, Rtt109 Vps75 -2.7, HIV Env fusion -4.8, PfHsp90 set2 -24.0, Arrestin-AP2 inh 4.3, Arr AP2 CP1 1.5 and GST GSH counter 1.1.
For O=C(OCc1nnc(-c2ccccc2)o1)c1ccc([N+](=O)[O-])s1 the results were PAX8 inh HTS -0.6, Glyco luc inh 1.1, Rtt109 Vps75 4.6, HIV Env fusion -3.6, PfHsp90 set2 12.6, Arrestin-AP2 inh 69.8*, Arr AP2 CP1 15.1 and GST GSH counter -3.8.
`CCNC(=O)NC(=O)COC(=O)C1CSC2(C)CCC(=O)N12` (stereo not drawn) gave PAX8 inh HTS 5.9, Glyco luc inh 3.8, Rtt109 Vps75 -5.9, HIV Env fusion 5.8, PfHsp90 set2 31.4 and Arrestin-AP2 inh 2.1.
Screening COCC(=O)Nc1ccc2c(c1)OC[C@@H](C)N(CC1CC1)C[C@H](C)[C@H](OC)CN(C)C2=O returned PAX8 inh HTS -1.8 and HIV Env fusion -46.8[16.7 µM].
`C[C@H](CO)N1C[C@H](C)[C@@H](CN(C)S(=O)(=O)c2ccc(F)cc2)Oc2ccc(NS(=O)(=O)c3ccccc3)cc2CC1=O` gave PAX8 inh HTS -16.9 and HIV Env fusion 32.4[16.7 µM].
Cc1cc(C)cc(NC(=O)Cn2c(=O)oc3cc(S(=O)(=O)N4CC(C)CC(C)C4)ccc32)c1 (stereo not drawn) was read as PAX8 inh HTS 12.2, Glyco luc inh 4.4, Rtt109 Vps75 1.2, HIV Env fusion 6.2, PfHsp90 set2 -1.8, Arrestin-AP2 inh 97.4*, Arr AP2 CP1 -3.0 and GST GSH counter -8.3.
For CCCNC(=O)C[C@@H]1C[C@@H]2c3cc(NC(=O)NC4CCCCC4)ccc3O[C@@H]2[C@@H](CO)O1 the results were PAX8 inh HTS -22.8 and HIV Env fusion -1.7[16.7 µM].
Cn1c(N)c(C(=O)COC(=O)c2ccccc2C(F)(F)F)c(=O)n(C)c1=O was read as PAX8 inh HTS 4.4, Glyco luc inh 1.0, Rtt109 Vps75 -0.8, HIV Env fusion -10.3, PfHsp90 set2 10.2, Arrestin-AP2 inh -9.8, Arr AP2 CP1 -2.7 and GST GSH counter -2.7.
For CCC(=O)Nc1ccc2c(c1)C(=O)N(C)[C@@H]1CC[C@H](CC(=O)NCC3CCCCC3)O[C@H]1CO2 the results were PAX8 inh HTS -6.9 and HIV Env fusion 3.2[16.7 µM].
Screening COc1ccccc1NS(=O)(=O)c1ccc(C)c(C(=O)NCC2(N(C)C)CCCCC2)c1 returned PAX8 inh HTS 5.1, Glyco luc inh -1.6, Rtt109 Vps75 inconclusive, HIV Env fusion -19.6, PfHsp90 set2 -18.7, Arrestin-AP2 inh 6.4, Arr AP2 CP1 2.7 and GST GSH counter -3.8.
`CC(NC(=O)c1ccc(F)cc1)c1ccc2c(c1)CCCC2` (stereo not drawn) gave Glyco luc inh -2.7, Rtt109 Vps75 -7.1, PfHsp90 set2 0.9 and Arrestin-AP2 inh -8.3.
Screening Cc1ccc(S(=O)(=O)Nc2ccc3c(c2)C(=O)N([C@H](C)CO)C[C@H](C)[C@H](CN(C)Cc2ccc(C(F)(F)F)cc2)OCCCC[C@@H](C)O3)cc1 returned PAX8 inh HTS 25.2 and HIV Env fusion -29.7[16.7 µM].
Screening COc1ccccc1C#Cc1ccc([C@H]2[C@@H](CO)N3CCCCN(C(=O)C4CCCC4)C[C@@H]23)cc1 returned PAX8 inh HTS 30.4.
CC(=O)N1N=C(c2ccc(Br)cc2)CC1c1cn(C)c2ccccc12 (stereo not drawn) was read as PAX8 inh HTS -9.5, Glyco luc inh -3.2, Rtt109 Vps75 -3.3, PfHsp90 set2 10.0, Arrestin-AP2 inh 55.0* and Arr AP2 CP1 -5.6.
Screening O=C(c1ccco1)N(Cc1cc2ccccc2[nH]c1=O)C1CCCCC1 returned Glyco luc inh 1.6, Rtt109 Vps75 11.9, PfHsp90 set2 -27.8, Arrestin-AP2 inh 79.4*, Arr AP2 CP1 16.6 and GST GSH counter -9.4.
`C[C@H](CO)N1C[C@H](C)[C@H](CN(C)C(=O)Nc2ccc3c(c2)OCO3)Oc2cc(C#Cc3cccnc3)ccc2S1(=O)=O` gave PAX8 inh HTS -5.0 and HIV Env fusion -1.9[16.7 µM].
COc1cc2c(cc1NC(=O)CSc1ccccc1)oc1ccccc12 was read as PAX8 inh HTS -11.6, Glyco luc inh -0.9, Rtt109 Vps75 -7.4, HIV Env fusion 1.5, PfHsp90 set2 5.3, Arrestin-AP2 inh 0.5, Arr AP2 CP1 -7.9 and GST GSH counter -4.3.
